Results: ChEMBL document CHEMBL4308915, “Synthesis of novel pyrazoline derivatives and the evaluation of death mechanisms involved in their antileukemic activity” (Bioorg Med Chem, 2019)
The source made the active and inactive calls. No cut-off for these calls is given here.

Assays:
B16-F10 [1] = experiment: Cytotoxicity against mouse B16F10 cells assessed as reduction in cell viability after 72 hrs by MTT assay; format: functional, cell-based; conditions: B16-F10, 72 h
[2] = Hemolytic activity in human RBC at 15 times IC50 relative to control; format: ADME, cell-based, Erythrocyte; conditions: red blood cells (erythrocytes), read-out: Activity
Procedure, shortened: (§1)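 RBC from healthy non-smoking volunteers incubated with increasing concentrations of the selected pyrazolines. Saline served as the 0% lysis control and distilled water as the 100% lysis control. Percent hemolysis calculated relative to these controls.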

K562 [3] = experiment: Induction of apoptosis in human K562 cells at 32 uM after 12 hrs by Annexin-V FITC staining-based flow cytometry relative to control; format: functional
Jurkat [4] = experiment: Induction of apoptosis in human Jurkat cells assessed as increase in membrane blebbing at 30.08 uM by acridine orange/ethidium bromide staining-based fluorescence microscopic analysis; format: functional, cell-based
Jurkat [5] = experiment: Induction of apoptosis in human Jurkat cells assessed as increase in loss of membrane integrity at 30.08 uM by acridine orange/ethidium bromide staining-based fluorescence microscopic analysis; format: functional, cell-based
PBMC [6] = experiment: Cytotoxicity against human PBMC assessed as reduction in cell viability after 48 hrs by MTT assay; format: cell-based
[7] = Selectivity index, ratio of IC50 for human PBMC to IC50 for human K562 cells after 24 hrs; format: toxicity; conditions: PBMC versus K562 cells, read-out: Ratio IC50
Procedure, shortened: (§2)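 MTT viability after 24 h exposure to 1-100µM; untreated control OD taken as 100%. IC50 by curve fitting in each line and in PBMC from six healthy donors (Ficoll-Hypaque). SI = IC50 PBMC / IC50 tumor line; SI ≥5 high, 2–5 moderate, <2 low.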

Jurkat [8] = experiment: Induction of apoptosis in human Jurkat cells assessed as increase in Bax expression at 30.08 uM after 12 hrs by flow cytometric analysis relative to control; format: functional
Jurkat [9] = experiment: Cytotoxicity against human Jurkat cells assessed as reduction in cell viability after 72 hrs by MTT assay; format: functional, cell-based
[10] = Hemolytic activity in human RBC at 9 times IC50 relative to control; format: ADME, cell-based, Erythrocyte; conditions: red blood cells (erythrocytes), read-out: Activity; procedure, shortened: as §1
K562 [11] = experiment: Induction of apoptosis in human K562 cells assessed as reduction in cells with intact mitochondrial membrane potential at 32 uM after 12 hrs by flow cytometric analysis relative to control; format: functional; set-up: scale not given: the % may be the effect or the level left
Jurkat [12] = experiment: Cell cycle arrest in human Jurkat cells assessed as increase in accumulation at S phase at 30.08 uM after 12 hrs by propidium iodide/RNAse staining based flow cytometric analysis; format: functional
Jurkat [13] = experiment: Induction of apoptosis in human Jurkat cells assessed reduction in cells with intact mitochondrial membrane potential at 30.08 uM after 12 hrs by flow cytometric analysis relative to control; format: functional; set-up: scale not given: the % may be the effect or the level left
Jurkat (human) = experiment: Induction of apoptosis in human Jurkat cells assessed as increase in AIF release at 30.08 uM after 12 hrs by flow cytometric analysis relative to control
Jurkat [14] = experiment: Induction of apoptosis in human Jurkat cells at 30.08 uM after 12 hrs by Annexin-V FITC staining-based flow cytometry relative to control; format: functional
Jurkat [15] = experiment: Cytotoxicity against human Jurkat cells assessed as reduction in cell viability after 24 hrs by MTT assay; format: functional, cell-based
Procedure, shortened: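 MTT viability after 24 h exposure. Cells seeded at 5x10^4 per well and tested at 1-100 µM. Optical density of untreated cells set as 100% viable. IC50 derived by curve fitting. PBMC from healthy non-smoking volunteers, isolated by Ficoll-Hypaque.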

Jurkat [16] = experiment: Induction of apoptosis in human Jurkat cells assessed as increase in caspase-3 expression at 30.08 uM after 12 hrs by flow cytometric analysis relative to control; format: functional
K562 [17] = experiment: Induction of apoptosis in human K562 cells assessed as decrease in Bcl2 expression at 32 uM after 12 hrs by flow cytometric analysis relative to control; format: functional; set-up: scale not given: the % may be the effect or the level left
[18] = Hemolytic activity in human RBC at 2 times IC50 relative to control; format: ADME, cell-based, Erythrocyte; conditions: red blood cells (erythrocytes), read-out: Activity; procedure, shortened: as §1
[19] = Hemolytic activity in human RBC at 12 times IC50 relative to control; format: ADME, cell-based, Erythrocyte; conditions: red blood cells (erythrocytes), read-out: Activity; procedure, shortened: as §1
K562 [20] = experiment: Induction of apoptosis in human K562 cells assessed as increase in FasR expression at 32 uM after 12 hrs by flow cytometric analysis relative to control; format: functional
Jurkat [21] = experiment: Induction of apoptosis in human Jurkat cells assessed as increase in chromatin condensation at 30.08 uM by acridine orange/ethidium bromide staining-based fluorescence microscopic analysis; format: functional, cell-based
Jurkat [22] = experiment: Induction of apoptosis in human Jurkat cells assessed as increase in AIF release at 30.08 uM after 12 hrs by flow cytometric analysis relative to control; format: functional
Jurkat [23] = experiment: Induction of apoptosis in human Jurkat cells assessed as decrease in survivin level at 30.08 uM after 12 hrs by flow cytometric analysis relative to control; format: functional
K562 [24] = experiment: Induction of apoptosis in human K562 cells assessed as increase in chromatin condensation at 32 uM by acridine orange/ethidium bromide staining-based fluorescence microscopic analysis; format: functional, cell-based
K562 [25] = experiment: Induction of apoptosis in human K562 cells assessed as increase in membrane blebbing at 32 uM by acridine orange/ethidium bromide staining-based fluorescence microscopic analysis; format: functional, cell-based
PBMC [26] = experiment: Cytotoxicity against human PBMC assessed as reduction in cell viability after 72 hrs by MTT assay; format: cell-based
Jurkat [27] = experiment: Antiproliferative activity against human Jurkat cells assessed as reduction in KI-67 expression at 30.08 uM after 12 hrs by flow cytometric analysis; format: functional, cell-based
Jurkat [28] = experiment: Cytotoxicity against human Jurkat cells assessed as reduction in cell viability after 48 hrs by MTT assay; format: functional, cell-based
[29] = Selectivity index, ratio of IC50 for human PBMC to IC50 for human Jurkat cells after 24 hrs; format: toxicity; conditions: PBMC versus Jurkat cells, read-out: Ratio IC50; procedure, shortened: as §2
[30] = (§3) Cytotoxicity against acute leukemia patient-derived bone marrow cells assessed as reduction in cell viability after 24 hrs; format: functional, cell-based; conditions: Homo sapiens
Procedure, shortened: (§4)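 Mononuclear cells from acute leukemia patient samples (peripheral blood or bone marrow, taken before first treatment at diagnosis or relapse) isolated by Ficoll-Hypaque.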

Homo sapiens = organism: Homo sapiens; experiment: as §3; format: functional, cell-based; procedure, shortened: as §4
K562 [31] = experiment: Antiproliferative activity against human K562 cells assessed as reduction in KI-67 expression at 32 uM after 12 hrs by flow cytometric analysis; format: functional, cell-based
[32] = Selectivity index, ratio of IC50 for human PBMC to IC50 for mouse B16F10 cells after 24 hrs; format: toxicity; conditions: PBMC versus B16F10 cells, read-out: Ratio IC50; procedure, shortened: as §2
B16-F10 [33] = experiment: Cytotoxicity against mouse B16F10 cells assessed as reduction in cell viability after 48 hrs by MTT assay; format: functional, cell-based; conditions: B16-F10, 48 h
PBL = experiment: Cytotoxicity against acute leukemia patient-derived PBL cells assessed as reduction in cell viability after 24 hrs; format: functional, cell-based; conditions: Homo sapiens; procedure, shortened: as §4
Daudi = experiment: Cytotoxicity against human Daudi cells assessed as reduction in cell viability after 72 hrs by MTT assay; format: functional, cell-based
K562 [34] = experiment: Induction of apoptosis in human K562 cells assessed as increase in loss of membrane integrity at 32 uM by acridine orange/ethidium bromide staining-based fluorescence microscopic analysis; format: functional, cell-based
[35] = Hemolytic activity in human RBC at 1 time IC50 relative to control; format: ADME, cell-based, Erythrocyte; conditions: red blood cells (erythrocytes), read-out: Activity; procedure, shortened: as §1
K562 [36] = experiment: Cytotoxicity against human K562 cells assessed as reduction in cell viability after 48 hrs by MTT assay; format: functional, cell-based; conditions: K562, 48 h

`COc1cc(C2=NN(C(C)=O)C(c3ccc(Br)cc3)C2)cc(OC)c1OC` (stereo unspecified) showed an IC50 (B16-F10 [1]) of 62.5 µM, a hemolysis at 15 times IC50 [2] of 15.8% and an Activity (K562 [3]) of 25%. The Activity (Jurkat [4]) was “Active”, the Activity (Jurkat [5]) was “Active” and the IC50 (PBMC [6]) was 287 µM. For the same compound, the selectivity ratio at 24 h [7] was 11, the Activity (Jurkat [8]) was 101.4% and the IC50 (Jurkat [9]) was 15.6 µM. The hemolysis at 9 times IC50 [10] was 6%, the Activity (K562 [11]) was 25.3% and the Activity (Jurkat [12]) was “inactive”. The Activity (Jurkat [13]) was 32.9%, the Activity (Jurkat (human)) was 33.2% and the Activity (Jurkat [14]) was 24.6%. For the same compound, the IC50 (Jurkat [15]) was 30.8 µM, the Activity (Jurkat [16]) was 128.3% and the Activity (K562 [17]) was 13.4%. For the same compound, the hemolysis at 2 times IC50 [18] was 1.3%, the hemolysis at 12 times IC50 [19] was 12.9% and the Activity (K562 [20]) was 21.3%. For the same compound, the Activity (Jurkat [21]) was “Active”, the Activity (Jurkat [22]) was 33.2% and the Activity (Jurkat [23]) was 10.7%. For the same compound, the Activity (K562 [24]) was “Active”, the Activity (K562 [25]) was “Active” and the IC50 (PBMC [26]) was 118 µM. The Activity (Jurkat [27]) was “Active”, the IC50 (Jurkat [28]) was 17.2 µM and the selectivity ratio at 24 h [29] was 10.6. For the same compound, the IC50 [30] was 31 to 98.2 µM, the Activity (Homo sapiens) was “Dose-dependent effect” and the Activity (K562 [31]) was “Active”. The selectivity ratio at 24 h [32] was 3.4, the IC50 (B16-F10 [33]) was 72.7 µM and the Activity (PBL) was “Dose-dependent effect”. The IC50 (PBL) was 11.8 to 142 µM, the IC50 (Daudi) was 33 µM and the Activity (K562 [34]) was “Active”. It also gave a hemolysis at 1 times IC50 [35] of 0.9% and an IC50 (K562 [36]) of 16.2 µM.
